Screens as filed in PubChem BioAssay.
Rows were chosen to be rich in hits. Some 5.4% of all compounds tested hit in one or more screens of this group.
Cav3 T inh = inhibitors of human Cav3.2 T-type calcium channel; 4% of 100,000 active; Cav3.2-expressing cells, Fluo-4 calcium fluorescence FDSS; active compounds read low; B-score at 10 µM; AID 449739;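 active = single-dose well whose peak fluorescence ratio is a statistical outlier from its plate by either plate-standardised score or position-corrected B-score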
EphB4 antag = antagonists of human EphB4-ephrin-B2 interaction | P54760 | EphB4 LBD / TNYL-RAW-Alexa532 peptide, fluorescence polarization | inhibition, % at 7 µM | 0.15% of 97,000 active;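 active = inhibition above the screen-wide mean inhibition plus 3 SD, cut at about 15% in these data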;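 also: 0% = DMSO wells and 100% = excess unlabeled TNYL-RAW peptide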
DAT uptake mod = changed human dopamine transporter uptake under cocaine IC80. LLC-PK1 hDAT cells, [14C]-dopamine uptake with cocaine IC80; actives deviate in either direction. B-score at 10 µM. 1.3% of 110,000 active. AID 449768;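 active = Z score or B-score, a plate-position-corrected score, falls beyond the plate's 99.7% confidence bounds, in either direction; inactive = both scores lie inside the 99.7% bounds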;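 also: scored against the spread of the other compound wells on the same plate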
Rev-RRE block = inhibitors of HIV-1 Rev-RRE RNA interaction | 0.79% of 97,000 active | Rev peptide-RRE RNA binding, FRET | inhibition, % at 8 µM | AID 704;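 active = inhibition above the screen-wide mean plus 3 SD, cut at about 35% in these data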;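 also: 0% = median DMSO wells and 100% = median Neomycin B control wells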
Target sequence (P05866 whole entry, looked up): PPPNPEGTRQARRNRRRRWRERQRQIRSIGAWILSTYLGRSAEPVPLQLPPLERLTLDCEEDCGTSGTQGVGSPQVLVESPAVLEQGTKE
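Assay system: Rev peptide and RRE RNA, both fluorescently labelled; times: 5 min preincubation and 15 min binding, 25 °C; detection: FRET, ex 480 nm, em 540 and 671 nm; read-out basis: % inhibition from 671/540 nm acceptor-to-donor ratio, scaled between controls; benchmarks: DMSO low control, neomycin B high control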
Starred values were filed as active, the others as inactive; nt = no result shown; [ ] = remark or other dose.

SMILES	Cav3 T inh	EphB4 antag	DAT uptake mod	Rev-RRE block
CC(C)(C)n1nnnc1C(c1cccs1)N(Cc1ccc(Cl)cc1)CC1CCCO1 (stereo unspecified)	-4.58*	1.4	-0.137	9.2
Cc1noc(C)c1CSc1nnc(-c2ccccc2)n1N	-0.295	-3.5	-8.61*	8.2
CC(C)Cn1c(N)c(C(=O)COC(=O)c2ccc3ccccc3n2)c(=O)n(C)c1=O	1.53	3.1	1.59	-3.8
CC(=O)c1sc2nc(-c3cccs3)cc(C(F)(F)F)c2c1N	-1.41	-1.7	-0.492	106.9*[fluorescence artefact?]
CC(C)(C)n1nnnc1C(c1cccc(C#N)c1)N1CCC(Cc2ccccc2)CC1 (stereo unspecified)	-4.76*	-0.4	-0.83	-0.6
Cc1cc(NC(=O)CSc2nc3cc(Cl)ccc3s2)no1	-0.14	-2.4	0.125	11.3
CCOC(=O)c1nnn(-c2nonc2N)c1CN(CC)CC	0.00702	-8.1	-0.402	2.4
CCOC(=O)Cn1c(CN(Cc2ccccc2)Cc2ccccc2)nc2c1c(=O)n(C)c(=O)n2C	-4	-2.6	3.79*	-0.2
O=C(CCC(=O)c1ccc(F)cc1)Nc1cc(Cl)cc(Cl)c1	-0.473	3.5	1.44	6.1
CN(CCOc1ccc(-c2ccn(S(=O)(=O)c3c(Cl)cccc3Cl)n2)cc1)c1ccccn1	-0.708	-2.4	0.374	10.2
CCOC(=O)c1ccc(CSc2nnc(C)n2N)o1	-0.0813	-9.3	-0.0313	10.2
Cc1[nH]nc2c1C(c1ccsc1C)C(C#N)=C(N)O2 (stereo unspecified)	-1.88	4.8	-1.19	5.8
COc1ccc(NC(=S)NCCSc2ccc(C)cc2)c(OC)c1	-6.51*	13.1	1.03	-2.0
CCCCCCCCCCCC(=O)c1c(O)cccc1O	0.227	nt	1.16	nt
c1ccc(CN(Cc2ccco2)C(c2ccncc2)c2nnnn2C2CCCC2)cc1 (stereo unspecified)	-2.91	-1.8	0.323	7.6
COc1ccc(CCNc2oc(COc3ccccc3F)nc2C#N)cc1	-5.91*	-1.8	-0.51	17.9
CCOC(=O)c1c(NC(=O)CSc2nnc(C)s2)sc2c1CCC(CC)C2 (stereo unspecified)	-2.66	-6.9	2.22*	-2.4
CCn1nc(NC(=O)c2ccncc2)c2cc3cc(C)ccc3nc21	0.248	1.3	2.22*	9.5
COc1ccc(N(CC(=O)NCCSc2ccccn2)S(C)(=O)=O)cc1Cl	1.77	-2.4	-0.0279	1.9
Cc1nnc(-c2cnn(C)c2N)n1Cc1ccccc1	-5.12*	4.9	0.385	1.7
O=C(COc1ccccc1)NNC(=S)NC(=O)c1ccc(Cl)cc1Cl	-4.09*	7.5	0.951	3.3
Cc1ccccc1OC1C(=O)N(Cc2ccc3c(c2)OCO3)C1c1sccc1C (stereo unspecified)	-3.15	-3.3	0.312	8.1
Cc1cc(C)c(S(=O)(=O)n2cnc3ccccc32)c(C)c1	0.625	7.7	-0.333	8.6
Cc1ccc(OCCNC(=O)c2ccccc2N)cc1	-0.0108	-5.7	-0.122	-3.1
Cc1ccc(N=Nc2c(N)[nH]n3c(=O)cc(-c4ccccc4)nc23)cc1	-7.46*	3.3	1.64*	1.3
SMILES	Cav3 T inh	EphB4 antag	DAT uptake mod	Rev-RRE block
CCCCCCCCCn1c2c(c(=N)c3c1CCC3)CCC2	-6.18*	2.8	1.38	13.4
O=C(/C=C/c1ccccc1)NCCSc1ccc(Cl)cc1	-4.25*	-1.9	-0.0155	9.8
O=C(CSc1nnc2scc(-c3ccccc3)n12)NCc1ccc2c(c1)OCO2	0.606	-0.1	2.13	0.4
COc1ccc(CN2CCn3ncc(C(=O)Nc4cccc(C)c4)c3C2=O)cc1	-5.53*	4.5	-0.183	3.0
Cc1ccc(C(=O)NC(=S)NNC(=O)c2ccccc2[N+](=O)[O-])cc1	-7.98*	3.7	-0.00782	6.0
Cc1ccc(N(CC(=O)N/N=C/c2ccc(OC3CSC3)cc2)S(=O)(=O)c2ccccc2)cc1	-2.71*	-5.0	0.0741	8.3
Cc1cccc(Nc2nc(N)nc(CN3CCN(c4ccccc4)CC3)n2)c1	-3.67*	1.0	1.79	7.8
COC(=O)\C(C(C)=O)=C(/C=C/C=C/C=C/N(C)C)N(C)C	-7.05*	3.9	0.0285	81.6*
CSCCC1(C(=O)O)NC(c2ccccc2O)C2C(=O)N(C(C)C)C(=O)C21 (stereo unspecified)	-0.529	-11.5	-2.55*	7.0
O=C(O)C1CC=CCC1C(=O)Nc1ccccc1 (stereo unspecified)	-0.0209	8.1	0.864	7.4
Cc1ccc2nc(N3CCN(C(=O)c4cccs4)CC3)c(C#N)cc2c1	-4.79*	nt	-0.0332	nt
Cc1noc(C)c1CSc1nnc(-c2ccccc2)n1Cc1ccco1	0.0162	3.4	0.214	6.0
CCOC(=O)Cc1csc(NC(=O)COc2ccccc2)n1	-1.74	2.4	0.00654	2.8
CCCCn1c(NC(=O)CC)c(C#N)c2nc3ccccc3nc21	0.268	2.1	0.277	11.7
CCCn1c(CN(C)Cc2ccccc2)nc2c1c(=O)n(C)c(=O)n2C	-0.314	-1.0	-0.953	2.1
CC(Sc1cccc(C(F)(F)F)c1)C(=O)NC(N)=O (stereo unspecified)	0.342	nt	0.868	nt
Cc1cccc(Nc2nc(NCc3ccco3)nc(N3CCOCC3)n2)c1	-4.66*	7.8	1.39	9.1
COc1ccc(S(=O)(=O)N2CCCN(CCC(=O)Nc3cccc(C(F)(F)F)c3)CC2)cc1	-4.59*	-3.3	0.171	2.1
Cc1ccc(S(=O)(=O)N2CCC(=O)N(CCOCc3ccc(F)cc3)CC2)cc1	1.04	nt	nt	nt
COc1ccccc1NC(=O)CC1C(=O)Nc2c1c(=O)n(C)c(=O)n2C (stereo unspecified)	-0.0909	-3.1	-0.0722	4.0
Cc1cc(C(=O)Cn2nnc3ccccc3c2=O)c(C)n1-c1ccccc1F	-7*	0.5	-0.338	5.2
CCN(CC)S(=O)(=O)c1cccc(NC(=O)C2SC(=Nc3ccc(C)cc3C)C(C(=O)NC(C)COC)=C2N)c1 (stereo unspecified)	-8.56*	2.4	-1.9	1.8
CC(NC(=O)CCC(=O)NC(C)C1COc2ccccc2O1)C1COc2ccccc2O1 (stereo unspecified)	-8.82*	1.3	-0.0331	5.0
CCCn1nc(NC(=O)c2cccs2)c2cc3cc(OC)ccc3nc21	-0.137	0.7	0.42	22.1
Cc1occc1C(=O)Nc1cccc(C(F)(F)F)c1	-1.51	-4.6	1.05	7.6
Cc1ccc(NC(=O)CCC(=O)NNC(=O)C(c2ccccc2)c2ccccc2)c(C)c1	-1.26	3.2	-0.455	10.3
Cc1cccn2c(=O)c(C=Nc3ccccc3)c(NCc3ccco3)nc12	-2.54	0.6	-0.29	5.8
O=C(Nc1ccc(/C=C/c2nc3ccccc3o2)cc1)c1cccc(C(F)(F)F)c1	-0.16	3.9	-0.879	16.2
COc1ccccc1-n1cnc2cc(NCc3cccs3)ccc21	-3.66	-3.5	-2.52*	-1.3
CCOC(=O)c1cc(-c2ccccc2)sc1NC(=O)CN1C(=O)NC(CC)(c2ccccc2)C1=O (stereo unspecified)	-2	-2.7	0.235	0.7
